Consider 16 molecules from ChEMBL document CHEMBL1132918, “Synthesis and evaluation of tryprostatin B and demethoxyfumitremorgin C analogues” (J Med Chem, 2000).

Where only a bound is given, the exact number is not on record here.

For test [1], the system named is NCI-60 human tumor cell line panel (Homo sapiens). As to the kind of experiment: Cytostatic effect in NCI-60 human tumor cell lines. On the set-up: unit not given here.
For test [2], the system named is Melanoma cell. Briefly: Inhibitory activity against melanoma cell line. Type of test: functional, cell-based. The settings on record: for IC50: Homo sapiens, Melanoma cell.
The test system of test [3] is NCI-60 human tumor cell line panel (Homo sapiens). Briefly: Mean concentration causing inhibition of cell growth in the NCI-60 human tumor cell line panel.
Test [4] concerns CNS cell. As to the kind of experiment: Inhibitory activity against CNS cell line. Format: functional, cell-based. The settings on record: for IC50: Homo sapiens, CNS cell.
For test [5], the system named is Breast carcinoma cell. Briefly: Inhibitory activity against breast cell line. Type of test: functional, cell-based. The settings on record: for IC50: Homo sapiens, Breast carcinoma cell; for Log IC50: breast carcinoma cell.
Test [6] relates to Colon cell. Briefly: Inhibitory activity against Colon cell line. Type of test: functional, cell-based. The settings on record: for IC50: Homo sapiens, Colon cell; for Log IC50: colon cell.
The subject of test [7] is Panel leukemia (Carcinoma cell lines). Briefly: Inhibitory activity against leukemia cell line. Format: functional, cell-based. The settings on record: for IC50: Homo sapiens, Panel leukemia (Carcinoma cell lines); for Log IC50: panel leukemia (carcinoma cell lines).
In test [8] the test system is 3Y1 cell line. As to the kind of experiment: Cytotoxicity in 3Y1 cells. Format: functional, Rattus norvegicus. On the set-up: unit not given here. Summed up: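 Rat normal fibroblast 3Y1 cells grown in Dulbecco's modified MEM with 10% fetal calf serum, 5% CO2, humidified. Exponentially growing cells exposed to compounds for 24 h. Relative cell number = cell number at 24 h per initial cell number at 0 h × 100; DNA content distribution read by laser scanning cytometry.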

Test [9] concerns non-small-cell lung cancer cell lines (Homo sapiens). As to the kind of experiment: Inhibitory activity against non-small-cell lung cancer cell lines. The settings on record: for IC50: Homo sapiens.
Test [10] deals with Ovarian carcinoma cell. As to the kind of experiment: Inhibitory activity against ovarian cell line. Format: functional, cell-based. The settings on record: for IC50: Homo sapiens, Ovarian carcinoma cell.
For test [11], the system named is Prostate cell. Briefly: Inhibitory activity against prostate cell line. The settings on record: for IC50: Homo sapiens, Prostate cell. Format: functional, cell-based.
Test [12] has as its system Renal cell. Briefly: Inhibitory activity against renal cell line. Type of test: functional, cell-based. The settings on record: for IC50: Homo sapiens, Renal cell.

In the case of `COc1cc([C@@H]2c3[nH]c4ccccc4c3C[C@H]3C(=O)N4CCC[C@H]4C(=O)N23)cc(OC)c1O`, the TGI in test [1] is greater than -4. For the same molecule, the 50% inhibitory concentration (IC50) in test [2], in [4], in test [5], in test [6], in test [7] and in [9] was greater than 100 µM in each case. In addition, the concentration for half-maximal inhibition (IC50) in test [10], in test [11] and in test [12] was greater than 100 µM each time. Besides, the GI50 in test [3] (Homo sapiens, NCI-60 panel) is greater than 100 µM. In test [8], this molecule gave an LC50 greater than -4.

In turn, `O=C1[C@@H]2CCCN2C(=O)[C@H](Cc2c[nH]c3ccccc23)N1C/C=C/c1ccccc1` gave a TGI in test [1] of -4.07. The IC50 in [2] is 43.7 µM; in [4], 37.2 µM; in test [5], 27.5 µM; in test [6] it was 35.5 µM; in test [7] it was 22.9 µM; in test [9] it was 32.4 µM. The IC50 was 44.7 µM in [10], 39.8 µM in test [11] and 35.5 µM in [12]. In addition, the GI50 in test [3] (Homo sapiens, NCI-60 panel) is 31.6 µM. For the same molecule, in test [8], the LC50 is recorded as -4.01.

For the molecule `CC(C)C[C@H]1c2[nH]c3ccccc3c2C[C@H]2C(=O)N3CCC[C@H]3C(=O)N21`, the IC50 in test [2] was 87.1 µM; in test [4], 83.2 µM; in test [5], 63.1 µM; in test [6], 67.6 µM; in [7], 36.3 µM; in test [9] it was 77.6 µM. The IC50 was 79.4 µM in test [10], 83.2 µM in [11] and 74.1 µM in [12]. In addition, in [3] (Homo sapiens, NCI-60 panel), the GI50 is 70.8 µM. This molecule gave an LC50 in [8] greater than -4.

For `O=C1[C@@H]2Cc3c([nH]c4ccccc34)[C@H](c3ccccc3)N2C(=O)[C@@H]2CCCN12`, the TGI in test [1] was greater than -4. Further, the IC50 was 51.3 µM in test [2]; greater than 100 µM in test [4]; 36.3 µM in test [5]; 41.7 µM in test [6]; 13.8 µM in test [7]; 63.1 µM in test [9]. The IC50 in test [10] was 57.5 µM; in test [11], 85.1 µM; in test [12] it was 42.7 µM. The same molecule had a GI50 in test [3] (Homo sapiens, NCI-60 panel) of 47.9 µM. The same molecule gave an LC50 in [8] greater than -4.

Consider `COc1cc([C@@H]2c3[nH]c4ccccc4c3C[C@H]3C(=O)N4CCC[C@H]4C(=O)N23)cc(OC)c1OC`, for which the TGI in test [1] is reported as -4.01. Moreover, the IC50 in test [2] is 87.1 µM; in test [4], 74.1 µM; in test [5], 46.8 µM; in [6], 74.1 µM; in test [7], 32.4 µM; in [9], 69.2 µM. Also, the 50% inhibitory concentration (IC50) in test [10] is 77.6 µM; in test [11], 72.4 µM; in test [12] it was 77.6 µM. In test [3] (Homo sapiens, NCI-60 panel), this molecule showed a concentration for 50% growth inhibition (GI50) of 66.1 µM. For the same molecule, the LC50 in [8] was greater than -4.

Consider `COc1cc([C@H]2c3[nH]c4ccccc4c3C[C@H]3C(=O)N4CCC[C@H]4C(=O)N23)cc(OC)c1O`, for which, in test [1], the TGI is on record as greater than -4.03. Also, the half-inhibitory concentration (IC50) in [2] was 55 µM; in [4], 33.1 µM; in test [5] it was 46.8 µM; in [6] it was 89.1 µM; in test [7] it was 100 µM; in test [9], 40.7 µM. For the same molecule, the IC50 in test [10] is 39.8 µM; in [11] it was 66.1 µM; in test [12], 44.7 µM. In [3] (Homo sapiens, NCI-60 panel), this molecule gave a 50% growth inhibitory concentration (GI50) of 53.7 µM. This molecule also yielded an LC50 in test [8] greater than -4.

On to `O=C1[C@@H]2Cc3c([nH]c4ccccc34)[C@@H](c3ccccc3)N2C(=O)[C@@H]2CCCN12`, for which the TGI in test [1] is greater than -4. Also, the IC50 was 50.1 µM in test [2]; 61.7 µM in [4]; 49 µM in [5]; 45.7 µM in test [6]; 40.7 µM in test [7]; 52.5 µM in test [9]. Further, the figures for the 50% inhibitory concentration (IC50) in test [10], in test [11] and in test [12] were 56.2 µM, 63.1 µM and 50.1 µM, respectively. The molecule further had a GI50 in test [3] (Homo sapiens, NCI-60 panel) of 51.3 µM. In test [8], this molecule yielded an LC50 greater than -4.

With `CC(C)C[C@@H]1c2[nH]c3ccccc3c2C[C@H]2C(=O)N3CCC[C@H]3C(=O)N12`, in test [1], the TGI is on record as greater than -4. Besides, the IC50 in test [2] was greater than 100 µM; in test [4], 85.1 µM; in [5] it was 87.1 µM; in test [6], greater than 100 µM; in [7] it was 77.6 µM; in [9] it was 93.3 µM. Besides, the 50% inhibitory concentration (IC50) in test [10] was greater than 100 µM; in [11], greater than 100 µM; in test [12] it was 97.7 µM. Besides, growth in test [3] (Homo sapiens, NCI-60 panel) was halved (GI50) at 93.3 µM. Further, the LC50 in [8] was greater than -4.

With `O=C1[C@H](Cc2c[nH]c3ccccc23)N(Cc2ccccc2)C(=O)[C@@H]2CCCN12`, the TGI in [1] is recorded as greater than -4. Moreover, the half-maximal inhibitory concentration (IC50) in test [2] is greater than 100 µM; in test [4] it was greater than 100 µM; in [5], greater than 100 µM; in test [6], greater than 100 µM; in [7] it was 85.1 µM; in [9], greater than 100 µM. The IC50 in [10], in [11] and in test [12] was greater than 100 µM each time. The GI50 in [3] (Homo sapiens, NCI-60 panel) was 97.7 µM. In test [8], this molecule registered an LC50 greater than -4.

As for `COc1cc([C@H]2c3[nH]c4ccccc4c3C[C@H]3C(=O)N4CCC[C@H]4C(=O)N23)cc(OC)c1OC`, the TGI in test [1] was greater than -4. Moreover, the IC50 was 93.3 µM in test [2]; 95.5 µM in test [4]; 97.7 µM in test [5]; 93.3 µM in [6]; 64.6 µM in [7]; 70.8 µM in test [9]. In addition, the IC50 in [10] is 72.4 µM; in test [11], 91.2 µM; in [12], 95.5 µM. This molecule also had a concentration for 50% growth inhibition (GI50) in test [3] (Homo sapiens, NCI-60 panel) of 87.1 µM. Also, the LC50 in test [8] is reported as greater than -4.

For the molecule `COc1cc(CN2C(=O)[C@@H]3CCCN3C(=O)[C@@H]2Cc2c[nH]c3ccccc23)cc(OC)c1OC`, in test [1], the TGI is -4.04. Also, the IC50 was 28.8 µM in test [2]; 27.5 µM in test [4]; 33.9 µM in test [5]; 30.2 µM in test [6]; 13.2 µM in test [7]; 42.7 µM in test [9]. The IC50 was 40.7 µM in test [10], 57.5 µM in [11] and 30.2 µM in [12]. The molecule also had a GI50 in test [3] (Homo sapiens, NCI-60 panel) of 30.9 µM. Besides, in test [8], the LC50 is reported as -4.01.

Turning to `COc1cc([C@@H]2c3[nH]c4ccccc4c3C[C@H]3C(=O)NCC(=O)N23)cc(OC)c1O` (relative stereo), the TGI in test [1] is listed as -4.01. The half-inhibitory concentration (IC50) is 45.7 µM in test [2]; 38 µM in test [4]; 49 µM in test [5]; 46.8 µM in test [6]; 38 µM in [7]; 56.2 µM in test [9]. Also, the IC50 in test [10] was 66.1 µM; in [11] it was 70.8 µM; in [12], 55 µM. For the same molecule, growth in [3] (Homo sapiens, NCI-60 panel) was halved (GI50) at 50.1 µM. In test [8], this molecule yielded an LC50 greater than -4.

In [1], `COc1cc([C@H]2c3[nH]c4ccccc4c3C[C@H]3C(=O)NCC(=O)N23)cc(OC)c1O` (relative stereo) had a TGI greater than -4. Besides, the IC50 in test [2], in [4], in test [5], in test [6], in test [7] and in test [9] was greater than 100 µM throughout. Besides, the concentration for half-maximal inhibition (IC50) in test [10], in test [11] and in test [12] was greater than 100 µM each time. For the same molecule, the GI50 in test [3] (Homo sapiens, NCI-60 panel) is greater than 100 µM. This molecule came in with an LC50 in test [8] greater than -4.

Molecule `COc1cc([C@@H]2c3[nH]c4ccccc4c3C[C@H]3C(=O)NCC(=O)N23)cc(OC)c1OC` (relative stereo) came in with a TGI in test [1] of -4.26. For the same molecule, the concentration for half-maximal inhibition (IC50) in test [2] was 6.76 µM; in [4], 3.72 µM; in test [5], 6.31 µM; in test [6], 4.37 µM; in test [7], 2.29 µM; in test [9], 7.59 µM. Besides, the results for the IC50 in test [10], in test [11] and in test [12] were 5.89 µM, 5.5 µM and 13.8 µM, respectively. Halving of growth in test [3] (Homo sapiens, NCI-60 panel) (GI50) required 5.89 µM. Moreover, in test [8], the LC50 is listed as -4.04.

Take `CC(C)=C[C@H]1c2[nH]c3ccccc3c2C[C@H]2C(=O)N3CCC[C@H]3C(=O)N21` (stereo in doubt) [DEMETHOXYFUMITREMORGIN C]: the “Log IC50” value in [2] (melanoma cell) is recorded as greater than -4; in test [4] (cns cell) it was -4; in test [5] it was greater than -4; in [6], -4.02; in test [7], -4.16; in test [9] it was -4.03. Moreover, the “Log IC50” value in [10] (ovarian carcinoma cell), in test [11] (prostate cell) and in [12] (renal cell) was greater than -4 each time. The molecule further showed a GI50 in [3] of 95.5 µM.

Consider `CC(C)=CCN1C(=O)[C@@H]2CCCN2C(=O)[C@@H]1Cc1c[nH]c2ccccc12` (stereo in doubt; 5a), for which the TGI in test [1] is recorded as greater than -4. In test [3], this molecule showed a GI50 greater than 100 µM. The “Log IC50” value in [5], in test [6], in test [7] and in test [9] was greater than -4 throughout.
